Experimental data of several laboratories.
Protocols differ between the studies behind these lines.

| SMILES | species | sample | route | dose | setting | measurement | value |
| --- | --- | --- | --- | --- | --- | --- | --- |
| CNC(=O)[C@H](Cc1c[nH]cn1)NC(=O)CN(CCCc1ccccc1)CC(=O)O | male C57BL/6 mouse | plasma | intraperitoneal | 30 mg/kg |  | AUC | 3600 ng·h/mL |
| OC[C@H]1O[C@@H](c2ccc(Cl)c(Cc3ccc(O[C@H]4CCOC4)cc3)c2)[C@H](O)[C@@H](O)[C@@H]1O | CD-1 mouse | plasma | oral | 10 mg/kg |  | AUC | 741 ng·h/mL |
| CC[C@H](C)[C@@H]1NC(=O)[C@@](C)(NC(=O)[C@H](CCCNC(=N)N)NC(=O)[C@H](CC(C)C)NC(=O)[C@@H](NC(=O)[C@H](CCC(N)=O)NC(=O)[C@H](CC(C)C)NC(C)=O)[C@@H](C)O)CCCC=CCCC[C@@](C)(C(=O)N[C@@H](CC(C)C)C(=O)N[C@@H](Cc2ccc3ccccc3c2)C(N)=O)NC(=O)[C@H](CCCNC(=N)N)NC(=O)[C@H](CCC(N)=O)NC1=O | male BALB/c mouse | plasma | intravenous | 5 mg/kg |  | AUC(0-inf) | 126000 ng·h/mL |
| CC(C)(O)c1cn(-c2ccc(-c3cc(F)c(CO)c(S(C)(=O)=O)c3)cc2)c(C(C)(C)c2cccc(F)c2Cl)n1 | male C57BL/6 mouse | serum | oral | 10 mg/kg |  | AUC | 6.9 µM·h |
| NC[C@@H]1O[C@H](O[C@H]2[C@@H](O)[C@H](O[C@@H]3[C@@H](O)[C@H](N)C[C@H](N)[C@H]3O[C@H]3O[C@H](CO)[C@@H](O)[C@H](O)[C@H]3N)O[C@@H]2CO)[C@H](N)[C@@H](O)[C@@H]1O | male BALB/c mouse | plasma | oral | 500 mg/kg |  | AUC | 3400 ng·h/mL |
| Cc1ccc2cncc(N3CCc4c(cc(Cn5ccnc5)cc4-c4cn(C)nc4C(F)(F)F)C3=O)c2c1 | male CD-1 mouse | plasma | intravenous | 3 mg/kg |  | AUC(0-t) | 3840 ng·h/mL |
| COc1ccc(C(O)COc2ccc(-c3csc(-c4ccc(OCC(O)c5ccc(OC)c(OC)c5)cc4)n3)cc2)cc1OC (stereo not drawn) | C57BL/6 mouse | plasma | oral | 30 mg/kg |  | AUC(0-t) | 34000 ng·h/mL |
| CC(C)(O)c1cn(-c2ccc(-c3cccc(S(C)(=O)=O)c3)cc2)c(C(C)(C)c2ccccc2Cl)n1 | male C57BL/6 mouse | serum | oral | 10 mg/kg |  | AUC | 57 µM·h |
| Cc1nc(-c2cnc(NC(C)C)n(C)c2=O)ccc1Oc1ccnc(-c2cnn(C)c2)c1 | female mouse | plasma | oral | 30 mg/kg | single dose | AUC(0-inf) | 285000 ng·h/mL |
| CC1(C)c2nc(-c3ccc(F)cc3)c(Nc3ccc(F)cc3)n2CCN1C(=O)CN | mouse | plasma | oral | 2 mg/kg |  | AUC | 0.78 µM·h |
| C=CC(=O)N1CC2CC(n3nc(-c4ccc(C(=O)Nc5ccccn5)cc4)c4c(N)ncnc43)CC2C1 (stereo not drawn) | SCID mouse | plasma | oral | 1 mg/kg |  | AUC(0-t) | 175 ng·h/mL |
| COc1ccc2nccc(N3CCc4c(cc(Cn5ccnc5)cc4-c4cn(C)nc4C(F)(F)F)C3=O)c2c1 | male CD-1 mouse | plasma | intravenous | 3 mg/kg |  | AUC(0-t) | 1840 ng·h/mL |
| CC(C)(C)c1ccc(O)c(CN(Cc2cc(C(C)(C)C)ccc2O)C2CCC(NC(N)=O)CC2)c1 (stereo not drawn) | male C57BL/6 mouse | plasma | intraperitoneal | 5 mg/kg | single dose | AUC(0-inf) | 6180 ng·h/mL |
| CNC(=O)[C@H](Cc1c[nH]cn1)NC(=O)CN(CCCc1ccccc1)CC(=O)OC | male C57BL/6 mouse | plasma | intraperitoneal | 30 mg/kg |  | AUC | 1000 ng·h/mL |
| CCc1cc(C(=O)NC)c2nccc(N3CCc4c(cc(Cn5ccnc5)cc4-c4cn(C)nc4C(F)(F)F)C3=O)c2c1 | male CD-1 mouse | plasma | oral | 150 mg/kg |  | AUC(0-inf) | 527000 ng·h/mL |
